From ChEMBL document CHEMBL4038284, “Synthesis of novel quinoline-based 4,5-dihydro-1H-pyrazoles as potential anticancer, antifungal, antibacterial and antiprotozoal agents” (Eur J Med Chem, 2017)
The source made the active and inactive calls. No cut-off for these calls is given here.

Legend:
[1] = system: SN12C; experiment: Growth inhibition of human SN12C cells at 10 uM incubated for 48 hrs by sulforhodamine B assay; format: functional, cell-based
Procedure, shortened: (§1)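 NCI-60 single-dose screen at 10 µM for 48 h. Cells were grown in RPMI-1640 with 5% FBS and 2 mM L-glutamine and preincubated 24 h before compound. Time-zero plates were TCA-fixed at compound addition. After exposure, cells were TCA-fixed, stained with SRB and read at 515 nm. Percentage growth was calculated against time-zero and untreated-control absorbances.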

[2] = system: RPMI-8226; experiment: Growth inhibition of human RPMI8226 cells at 10 uM incubated for 48 hrs by sulforhodamine B assay; format: functional, cell-based
Procedure, shortened: (§2)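 NCI 60-line panel, single 10 μM dose. Cells were grown in RPMI-1640 with 5% FBS and 2 mM L-glutamine and pre-incubated 24 h before compound addition (DMSO stock). Exposure was 48 h at 37 °C, 5% CO2. Cells were fixed with cold TCA (10% final), stained with 0.4% SRB, bound dye dissolved in 10 mM Tris base, A515 read. Growth was taken relative to time-zero and untreated control plates.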

[3] = system: HL-60(TB); experiment: Growth inhibition of human HL-60(TB) cells at 10 uM incubated for 48 hrs by sulforhodamine B assay; format: functional, cell-based
Procedure, shortened: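 NCI 60-line single-dose screen at 10 μM, 48 h. Cells in RPMI-1640 with 5% FBS and 2 mM L-glutamine at 37 °C, 5% CO2. Growth measured by TCA fixation and SRB staining (515 nm), relative to time-zero and untreated control wells.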

[4] = system: SK-OV-3; experiment: Growth inhibition of human SKOV3 cells at 10 uM incubated for 48 hrs by sulforhodamine B assay; format: functional, cell-based; procedure, shortened: as §1
[5] = system: T47D; experiment: Growth inhibition of human T47D cells at 10 uM incubated for 48 hrs by sulforhodamine B assay; format: functional, cell-based; procedure, shortened: as §1
[6] = system: Klebsiella pneumoniae; experiment: Antibacterial activity against ESBL positive Klebsiella pneumoniae ATCC 700603 after 24 hrs by resazurin dye based microdilution assay; format: functional; conditions: Klebsiella pneumoniae, 700603, 24 h
Procedure, shortened: (§3)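 MIC taken as the lowest concentration giving visible inhibition and/or by resazurin (1 mg/mL). Gentamicin was the control. Run in duplicate, repeated at least three times.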

[7] = system: Staphylococcus aureus; experiment: Antibacterial activity against vancomycin-intermediate Staphylococcus aureus after 24 hrs by resazurin dye based microdilution assay; format: functional; procedure, shortened: as §3
[8] = system: SNB-19; experiment: Growth inhibition of human SNB19 cells at 10 uM incubated for 48 hrs by sulforhodamine B assay; format: functional, cell-based; procedure, shortened: as §1
[9] = system: SF-268; experiment: Growth inhibition of human SF268 cells at 10 uM incubated for 48 hrs by sulforhodamine B assay; format: functional, cell-based; procedure, shortened: as §2
[10] = system: IGROV-1; experiment: Growth inhibition of human IGROV1 cells at 10 uM incubated for 48 hrs by sulforhodamine B assay; format: functional, cell-based; procedure, shortened: as §2
[11] = system: HOP-92; experiment: Growth inhibition of human HOP92 cells at 10 uM incubated for 48 hrs by sulforhodamine B assay; format: functional, cell-based; procedure, shortened: as §2
[12] = system: NCI-H522; experiment: Growth inhibition of human NCI-H522 cells at 10 uM incubated for 48 hrs by sulforhodamine B assay; format: functional, cell-based; procedure, shortened: as §2
[13] = system: EKVX; experiment: Growth inhibition of human EKVX cells at 10 uM incubated for 48 hrs by sulforhodamine B assay; format: functional, cell-based
Procedure, shortened: (§4)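 NCI 60-cell-line screen at a single 10 µM dose. Cells in RPMI-1640 with 5% FBS and 2 mM L-glutamine, pre-incubated 24 h, then treated for 48 h at 37 °C. TCA fixation, sulforhodamine B staining, absorbance at 515 nm. Percentage growth calculated against time-zero and untreated controls.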

[14] = system: Candida albicans; experiment: Antifungal activity against Candida albicans ATCC 10231 incubated for 48 hrs under dark condition by broth microdilution method; format: functional; conditions: ATCC 10231, 48 h
Procedure, shortened: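 CLSI M27-A3 broth microdilution in RPMI-1640, DMSO ≤1%, compounds at 250-0.98 µg/mL final. Inoculum 1-5 × 10^3 CFU/mL. Incubated 48 h at 30 °C in a moist dark chamber, read at OD405. MIC80 and MIC50 taken from % inhibition dose-response curves (mean ± SEM, triplicate). Amphotericin B was the positive control.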

[15] = system: SK-MEL-5; experiment: Growth inhibition of human SK-MEL-5 cells at 10 uM incubated for 48 hrs by sulforhodamine B assay; format: functional, cell-based; procedure, shortened: as §1
[16] = system: RXF 393; experiment: Growth inhibition of human RXF393 cells at 10 uM incubated for 48 hrs by sulforhodamine B assay; format: functional, cell-based; procedure, shortened: as §2
[17] = system: Cryptococcus neoformans; experiment: Growth inhibition of Cryptococcus neoformans ATCC 32264 at 15.62 ug/ml incubated for 48 hrs under dark condition by broth microdilution method relative to control; format: functional; conditions: ATCC 32264, 48 h, read-out: GI
Procedure, shortened: (§5)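 CLSI M27-A3 broth microdilution in RPMI-1640, DMSO ≤1%. Inoculum 1-5 × 10^3 CFU/mL. Incubated 48 h at 30 °C, dark. % inhibition = 100 − (OD405 test − sterility control)/(OD405 growth control − sterility control), with growth and sterility control wells. Triplicate.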

[18] = system: Candida albicans; experiment: Growth inhibition of Candida albicans ATCC 10231 at 31.25 ug/ml incubated for 48 hrs under dark condition by broth microdilution method relative to control; format: functional; conditions: ATCC 10231, 48 h, read-out: GI; procedure, shortened: as §5
[19] = system: A498; experiment: Growth inhibition of human A498 cells at 10 uM incubated for 48 hrs by sulforhodamine B assay; format: functional, cell-based; procedure, shortened: as §4
[20] = system: COLO 205; experiment: Growth inhibition of human COLO205 cells at 10 uM incubated for 48 hrs by sulforhodamine B assay; format: functional, cell-based; procedure, shortened: as §4
[21] = system: SK-MEL-2; experiment: Growth inhibition of human SK-MEL-2 cells at 10 uM incubated for 48 hrs by sulforhodamine B assay; format: functional, cell-based; procedure, shortened: as §1
[22] = system: Hs-578T; experiment: Growth inhibition of human Hs578T cells at 10 uM incubated for 48 hrs by sulforhodamine B assay; format: functional, cell-based; procedure, shortened: as §2
[23] = system: Cryptococcus neoformans; experiment: Growth inhibition of Cryptococcus neoformans ATCC 32264 at 62.5 ug/ml incubated for 48 hrs under dark condition by broth microdilution method relative to control; format: functional; conditions: ATCC 32264, 48 h, read-out: GI; procedure, shortened: as §5
[24] = system: U-251; experiment: Growth inhibition of human U251 cells at 10 uM incubated for 48 hrs by sulforhodamine B assay; format: functional, cell-based; procedure, shortened: as §1
[25] = system: Cryptococcus neoformans; experiment: Growth inhibition of Cryptococcus neoformans ATCC 32264 at 31.25 ug/ml incubated for 48 hrs under dark condition by broth microdilution method relative to control; format: functional; conditions: ATCC 32264, 48 h, read-out: GI; procedure, shortened: as §5
[26] = system: SK-MEL-28; experiment: Growth inhibition of human SK-MEL-28 cells at 10 uM incubated for 48 hrs by sulforhodamine B assay; format: functional, cell-based; procedure, shortened: as §1
[27] = system: LOX IMVI; experiment: Growth inhibition of human LOXIMVI cells at 10 uM incubated for 48 hrs by sulforhodamine B assay; format: functional, cell-based; procedure, shortened: as §2
[28] = system: Escherichia coli; experiment: Antibacterial activity against Escherichia coli ATCC 25922 after 24 hrs by resazurin dye based microdilution assay; format: functional; conditions: ATCC 25922, 24 h; procedure, shortened: as §3
[29] = system: HOP-62; experiment: Growth inhibition of human HOP62 cells at 10 uM incubated for 48 hrs by sulforhodamine B assay; format: functional, cell-based; procedure, shortened: as §4
[30] = system: OVCAR-3; experiment: Growth inhibition of human OVCAR3 cells at 10 uM incubated for 48 hrs by sulforhodamine B assay; format: functional, cell-based; procedure, shortened: as §2
[31] = system: HCT-15; experiment: Growth inhibition of human HCT15 cells at 10 uM incubated for 48 hrs by sulforhodamine B assay; format: functional, cell-based; procedure, shortened: as §4

Row | Compound | growth inhibition (GI) [1] | growth inhibition (GI) [2] | growth inhibition (GI) [3] | growth inhibition (GI) [4] | growth inhibition (GI) [5] | MIC [6] | MIC [7] | growth inhibition (GI) [8] | growth inhibition (GI) [9] | growth inhibition (GI) [10] | growth inhibition (GI) [11] | growth inhibition (GI) [12] | growth inhibition (GI) [13] | MIC50 [14] | MIC80 [14] | growth inhibition (GI) [15] | growth inhibition (GI) [16] | inhibition of growth at 15.62 µg/mL [17] | inhibition of growth at 31.25 µg/mL [18] | growth inhibition (GI) [19] | other results
1 | Clc1ccc(C2=NN(c3cc(Cl)cc(Cl)c3)C(c3cccc(Nc4ccnc5cc(Cl)ccc45)c3)C2)cc1 (stereo not drawn) | inactive | inactive | inactive | inactive | inactive | > 1000 µg/mL | > 1000 µg/mL | inactive | inactive | inactive | inactive | inactive | inactive | ≥ 250 µg/mL | ≥ 250 µg/mL | inactive | inactive | 0% | 13.6% | inactive | growth inhibition (GI) [20]: inactive; growth inhibition (GI) [21]: inactive; growth inhibition (GI) [22]: inactive; inhibition of growth at 62.5 µg/mL [23]: 1.2%; growth inhibition (GI) [24]: inactive; inhibition of growth at 31.25 µg/mL [25]: 0%; growth inhibition (GI) [26]: inactive; growth inhibition (GI) [27]: inactive; MIC [28]: > 1000 µg/mL; growth inhibition (GI) [29]: inactive; growth inhibition (GI) [30]: inactive; growth inhibition (GI) [31]: inactive
2 | Clc1ccc(C2=NN(c3ccc(Cl)cc3)C(c3cccc(Nc4ccnc5cc(Cl)ccc45)c3)C2)cc1 (stereo not drawn) | inactive | inactive | inactive | inactive | inactive | > 1000 µg/mL | > 1000 µg/mL | inactive | inactive | inactive | inactive | inactive | inactive | ≥ 250 µg/mL | ≥ 250 µg/mL | inactive | inactive | 23.1% | 7.02% | inactive | growth inhibition (GI) [20]: inactive; growth inhibition (GI) [21]: inactive; growth inhibition (GI) [22]: inactive; inhibition of growth at 62.5 µg/mL [23]: 25.8%; growth inhibition (GI) [24]: inactive; inhibition of growth at 31.25 µg/mL [25]: 24.3%; growth inhibition (GI) [26]: inactive; growth inhibition (GI) [27]: inactive; MIC [28]: > 1000 µg/mL; growth inhibition (GI) [29]: inactive; growth inhibition (GI) [30]: inactive; growth inhibition (GI) [31]: inactive
3 | COc1ccc(C2=NN(c3ccccc3)C(c3cccc(Nc4ccnc5cc(Cl)ccc45)c3)C2)cc1 (stereo not drawn) | inactive | inactive | inactive | inactive | inactive | > 1000 µg/mL | > 1000 µg/mL | inactive | inactive | inactive | inactive | inactive | inactive | ≥ 250 µg/mL | ≥ 250 µg/mL | inactive | inactive | 6.02% | 13.4% | inactive | growth inhibition (GI) [20]: inactive; growth inhibition (GI) [21]: inactive; growth inhibition (GI) [22]: inactive; inhibition of growth at 62.5 µg/mL [23]: 10.6%; growth inhibition (GI) [24]: inactive; inhibition of growth at 31.25 µg/mL [25]: 7.77%; growth inhibition (GI) [26]: inactive; growth inhibition (GI) [27]: inactive; MIC [28]: > 1000 µg/mL; growth inhibition (GI) [29]: inactive; growth inhibition (GI) [30]: inactive; growth inhibition (GI) [31]: inactive
4 | COc1cc(C2=NN(c3ccc(Cl)cc3)C(c3cccc(Nc4ccnc5cc(Cl)ccc45)c3)C2)cc(OC)c1OC (stereo not drawn) | inactive | inactive | inactive | inactive | inactive | > 1000 µg/mL | > 1000 µg/mL | inactive | inactive | inactive | inactive | inactive | inactive | ≥ 250 µg/mL | ≥ 250 µg/mL | inactive | inactive | 12.2% | 8.05% | inactive | growth inhibition (GI) [20]: inactive; growth inhibition (GI) [21]: inactive; growth inhibition (GI) [22]: inactive; inhibition of growth at 62.5 µg/mL [23]: 17.1%; growth inhibition (GI) [24]: inactive; inhibition of growth at 31.25 µg/mL [25]: 12.5%; growth inhibition (GI) [26]: inactive; growth inhibition (GI) [27]: inactive; MIC [28]: > 1000 µg/mL; growth inhibition (GI) [29]: inactive; growth inhibition (GI) [30]: inactive; growth inhibition (GI) [31]: inactive
